Tests used:
Format in all cases: functional
HL-60 [1] = assay: Concentration required to inhibit the growth of human leukemia cancer HL-60 cell line by 50% after 120 hours; determined by MTT assay; details: HL-60, 120 h
How it was run: (§1)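 Cells (A549, HCT-116, SK-MEL-2 in DMEM; HL-60, MCF-7 in RPMI 1640; 10% FBS) seeded at 1000-1500/well, six wells per concentration, and precultured 1 day. Added 2 µM working solution and 10-fold serial dilutions, or vehicle. MTT read at 544 nm after 120 h at 37 °C, with T0 reference plates. GI50 is 50% of control growth; ≥3 independent runs.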

MCF7 [2] = assay: Concentration required to inhibit the growth of human breast cancer MCF-7 cell line by 50% after 120 hours; determined by MTT assay; details: MCF7, 120 h; how it was run: as §1
SK-MEL-2 [3] = assay: Concentration required to inhibit the growth of human malenoma cancer SK-MEL-2 cell line by 50% after 120 hours; determined by MTT assay; details: SK-MEL-2, 120 h; how it was run: as §1
A549 [4] = assay: Concentration required to inhibit human […] lung cancer A549 cell growth by 50% after 120 hours; determined by MTT assay; details: A549, 120 h; how it was run: as §1
HCT-116 [5] = assay: Concentration required to inhibit the growth of human colon cancer HCT116 cell line by 50% to initial after 120 hours; determined using MTT assay; details: HCT-116, 120 h
HCT-116 [6] = assay: Concentration required to cause lethality in human colon cancer HCT116 cell line by 50% after 120 hours; determined by MTT assay; details: HCT-116, 120 h
How it was run: (§2)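 Cells (DMEM for HCT-116, SK-MEL-2, A549; RPMI 1640 for HL-60, MCF-7; 10% FBS) were seeded at 1000-1500 per well and precultured 1 day. Methanesulfonate-salt drug was added as 10-fold serial dilutions from a 2 μM working solution, six wells per concentration. MTT absorbance was read at 544 nm after 120 h at 37 °C against T0 plates. LC50 is 50% reduction of initial cell number; values are the mean of ≥3 independent determinations.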

HL-60 [7] = assay: Concentration required to cause lethality in human leukemia cancer HL-60 cell line by 50% after 120 hours; determined by MTT assay; details: HL-60, 120 h; how it was run: as §2
SK-MEL-2 [8] = assay: Concentration required to cause lethality in human malenoma cancer SK-MEL-2 cell line by 50% after 120 hrs; determined by MTT assay; details: SK-MEL-2, 120 h; how it was run: as §2
A549 [9] = assay: Concentration required to cause lethality in human […] lung cancer A549 cell line by 50% after 120 hours; determined by MTT assay; details: A549, 120 h; how it was run: as §2
MCF7 [10] = assay: Concentration required to cause lethality in human breast cancer MCF-7 cell line by 50% after 120 hours; determined by MTT assay; details: MCF7, 120 h; how it was run: as §2
A549 [11] = assay: Concentration required for inhibition of human […] lung cancer A549 cell growth by 50%, after 120 hours; determined by MTT assay; details: A549, 120 h; how it was run: as §1

Row | Compound | GI50 (HL-60 [1]) [µM] | GI50 (MCF7 [2]) [µM] | GI50 (SK-MEL-2 [3]) [µM] | GI50 (A549 [4]) [µM] | GI50 (HCT-116 [5]) [µM] | LC50 (HCT-116 [6]) [µM] | LC50 (HL-60 [7]) [µM] | LC50 (SK-MEL-2 [8]) [µM] | LC50 (A549 [9]) [µM] | LC50 (MCF7 [10]) [µM] | GI50 (A549 [11]) [µM] | CC50 (HL-60 [7]; read-out: LC50 (the source's name)) [µM]
1 | COc1ccc2nc3cc(Cl)ccc3c(NCCCN3CCN(CCCNc4ccc5ncn6c7ccccc7c(=O)c4c56)CC3)c2c1 | 0.4 | 0.4 | 0.3 | 0.008 | 0.0038 | > 1 | > 1 | > 1 | > 1 | > 1 |  | 
2 | CN(CCCNc1ccc2ncn3c4ccccc4c(=O)c1c23)CCCN1C(=O)c2cccc3cc([N+](=O)[O-])cc(c23)C1=O | 0.12 | 0.05 | 0.15 | 0.025 | 0.008 | 0.22 | 0.5 | > 1 | 0.5 | > 1 |  | 
3 | Nc1cc2c3c(cccc3c1)C(=O)N(CCCN1CCN(CCCNc3ccc4ncn5c6ccccc6c(=O)c3c45)CC1)C2=O | 0.005 | 0.032 | 0.015 |  | 0.0022 | 0.08 | 0.45 | 0.75 | 0.1 | > 1 | 0.0025 | 
4 | O=C1c2cccc3cc([N+](=O)[O-])cc(c23)C(=O)N1CCCN1CCN(CCCNc2ccc3ncn4c5ccccc5c(=O)c2c34)CC1 | 0.0035 | 0.0032 | 0.004 | 0.0006 | 0.0005 | 0.032 | 0.033 | 0.06 | 0.035 | > 1 |  | 
5 | CN(C)CCN1C(=O)c2cccc3cc([N+](=O)[O-])cc(c23)C1=O [MITONAFIDE] | 0.045 | 0.245 | 0.15 | 0.065 | 0.25 |  |  |  |  |  |  | 0.4

— ChEMBL document CHEMBL1140308, “A new synthetic agent with potent but selective cytotoxic activity against cancer” (2005)
